This is a sample that favours compounds with a hit; in the whole collection about 11% have one here.
RORa activator – activators of orphan receptor RORA, primary screen, cell-based, luminescence. CHO-K1 Gal4-RORA LBD luciferase reporter; percent increase over mock-subtracted basal signal. activation, % at 10 µM. 1.5% of 65,000 active. AID 560, 2006;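 active = activation above the mean of all tested compounds plus 3 SD, cut at about 49% in these data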;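 also: 0% = DMSO-treated RORA cells and 100% = added signal equal to DMSO minus mock-transfected cells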
SF1 activator – activators of human SF-1, primary screen, cell-based, CHO-K1, Gal4-SF-1 LBD, luciferase luminescence; Steroidogenic factor 1 (Homo sapiens), Q13285; CHO-K1 Gal4-SF-1 LBD luciferase reporter; % increase over DMSO SF-1-specific signal; activation, % at 10 µM; 1.9% of 65,000 active; AID 522, 2006;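 active = activation above the mean activation of all tested compounds plus 3 SD, cut at about 50% in these data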
Target sequence (Q13285 whole entry, looked up, the tested form may be a part): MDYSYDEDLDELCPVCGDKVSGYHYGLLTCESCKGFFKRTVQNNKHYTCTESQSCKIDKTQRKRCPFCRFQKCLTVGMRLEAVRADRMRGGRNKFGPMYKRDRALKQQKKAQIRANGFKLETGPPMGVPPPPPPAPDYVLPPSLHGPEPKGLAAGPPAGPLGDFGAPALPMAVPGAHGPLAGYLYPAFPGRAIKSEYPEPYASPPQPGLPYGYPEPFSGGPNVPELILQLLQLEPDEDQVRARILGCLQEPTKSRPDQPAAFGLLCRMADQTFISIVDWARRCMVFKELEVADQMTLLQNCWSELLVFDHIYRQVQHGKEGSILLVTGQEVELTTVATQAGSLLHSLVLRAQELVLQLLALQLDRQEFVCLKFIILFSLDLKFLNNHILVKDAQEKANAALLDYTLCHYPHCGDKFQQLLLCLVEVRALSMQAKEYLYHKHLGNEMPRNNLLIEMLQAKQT
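Compound – one dose, 10 µM compound, 1% DMSO · Test system – transient Gal4-SF-1 LBD reporter, CHO-K1 · Input – 4,000 cells in each well · Read-out basis – percent activation relative to DMSO median and mock-transfected background · Replicates – single measurement per compound · Technique – steady-glow luciferase luminescence, read after 15 min reagent incubation · Timing – 20 h compound treatment, 37 °C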
M1 antag – antagonists of rat M1 muscarinic receptor. 3.4% of 64,000 active. CHO-M1 cells, Fluo-4 calcium, ACh EC80 antagonist mode; stronger effect = lower value. B-score at 10 µM;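 active = calcium fluorescence response, raw or row-and-column corrected B-score, differing from the plate sample mean either way at a set confidence level, mostly lower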
mHtt clearance – clearance of mutant huntingtin inclusions, primary screen, imaging, HeLa Exon1htt(103Q)mCFP, confocal imaging | 0.42% of 47,000 active | aggregate imaging; zero = plate's median compound well | inhibition, % at 1.5 µM;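 active = inhibition of aggregate fluorescence above about 70%, also judged a hit by eye on the cell image, limit read from the data, passing the limit was not always enough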;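 also: cells exposed to compound for three days before fixation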
D1 allo mod – D1 CRE-luciferase signal change, two-sided – cell-based, HEK293 D1, dopamine EC30, D1 allosteric modulator project, primary screen; D(1A) dopamine receptor (Homo sapiens), P21728; 5.9% of 58,000 active; AID 641, 2007; B-score at 10 µM; dopamine EC30 potentiation; actives deviate in either direction;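 active = luminescence count or its row- and column-corrected plate score outside the 99.7% band of the plate's sample wells, on either side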
M1 agonist – M1 muscarinic receptor agonists, primary screen, CHO-M1 cells, Fluo-4 calcium, agonist mode; B-score at 10 µM; Fluo-4 calcium fluorescence; stronger effect = higher value; 3% of 64,000 active; Muscarinic acetylcholine receptor M1;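 active = fluorescence rise, raw or as B-score row- and column-corrected plate score, outside the 99.7% band of its plate's samples, either direction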
D1 PAM confirm – D1 receptor positive allosteric modulators, retest, confirmation, cell-based, HEK293 D1, CRE-luciferase, duplicate | shares compounds with D1 allo mod | luminescence at 10 µM | dopamine EC30 potentiation; stronger effect = higher value | AID 642, 2007 | 88% of 2,200 active;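 active = luminescence in either of two replicates above the same-plate mean plus 3 SD of the low-dose dopamine control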
D1 no dopamine – D1 receptor agonism without dopamine, confirmation, mechanism study for D1 allosteric modulator project, cell-based, HEK293 D1, CRE-luciferase, secondary assay 1. 0.8% of 1,900 active. luminescence, no dopamine; stronger effect = higher value. shares compounds with D1 allo mod. luminescence at 10 µM; in the data active = luminescence above about 3900
Isoprot counter – counter-screen for D1 modulators: isoproterenol response in HEK293 cells | HEK293 D1 CRE-luciferase, isoproterenol EC30 counter-screen | 63% of 2,200 active | shares compounds with D1 allo mod | calls only at 10 µM;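 active = luminescence in either replicate above plate mean of wells with a partly effective reference agonist dose plus 3 SD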;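 also: isoproterenol raises cAMP through native beta-adrenoceptor Gs so signal bypasses D1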
An asterisk follows results filed as active; i = inactive; . = no result given; + = active, no number.

SMILES | RORa activator | SF1 activator | M1 antag | mHtt clearance | D1 allo mod | M1 agonist | D1 PAM confirm | D1 no dopamine | Isoprot counter
CCn1c(=O)cc(SCC(=O)N2CCCCC2)c2ccccc21 | -0.3 | -16.3 | -0.27 | -13.6 | . | 0.376 | . | . | .
CCOC(=O)c1[nH]cnc1C(=O)Nc1ccccn1 | 9.5 | 9.3 | 0.0592 | 1.6 | 3.97* | 0.373 | 10664* | 1452 | i
Cc1oc(-c2ccc(Cl)cc2)nc1CN1CCC(C(=O)NCCCN2CCOCC2)CC1 | 11.3 | 18.1 | -0.0353 | . | 3.65* | 1.77 | 6764 | 1668 | i
COc1ccc(-n2c(SCC(=O)NNC(=O)c3ccccc3C)nnc2-c2ccncc2)cc1 | . | . | . | 13.0 | . | . | . | . | .
CCNC(=O)c1c(O)c2ccccc2[nH]c1=O | -2.8 | 16.1 | -0.465 | . | 11* | -0.0491 | 15428* | . | +
CN(c1ccc(C(=O)Nc2ccccc2C(F)(F)F)cc1)S(C)(=O)=O | -1.1 | 15.4 | 0 | 5.8 | 0.161 | -0.638 | . | . | .
Cc1nc2c3c(-c4ccccc4)nc(N4CCOCC4)nc3nn2c(C)c1CCC(=O)O | -25.1 | 9.3 | 0.0948 | . | 0.0811 | -0.253 | . | . | .
CSc1nnc2n(Cc3ccccc3)c(=O)c3c4c(sc3n12)COC(C(C)C)C4 (stereo unspecified) | . | . | . | -26.9 | . | . | . | . | .
Cn1cnc2c1c(=O)n(Cc1cccc(Br)c1)c(=O)n2C | 2.5 | -2.7 | 0.115 | . | 10.5* | 0.425 | 12308* | 1656 | +
COC(=O)CSc1nc2sc3c(c2c(=O)n1-c1ccccc1)CCN(C)C3 | -7.0 | 5.5 | -2.61 | 5.0 | 17* | -0.276 | 10640* | 1480 | +
COC(=O)c1c(-c2ccccc2)csc1NC(=O)c1ccco1 | 95.9* | 40.1 | 0.606 | -39.3 | 4.93* | -0.442 | 6288* | 1440 | i
CSCC[C@H](NC(=O)NCc1ccc(F)cc1)C(=O)O | 33.5 | -7.9 | 0.514 | -15.9 | 0.16 | -1.25 | . | . | .
CCOC(=O)Cn1c(CN(Cc2ccccc2)Cc2ccccc2)nc2c1c(=O)n(C)c(=O)n2C | 2.7 | -28.4 | -0.202 | -22.4 | 0.0446 | 1.57 | . | . | .
CC1(C)Cc2c(C#N)c(NCCCO)nc(-c3ccccc3)c2CO1 | 27.5 | 5.8 | -0.621 | . | 5.8* | -0.604 | 11280* | 1708 | +
CSc1nc2ccccc2n1C(=O)Oc1ccccc1 | -5.7 | -14.0 | 0.0343 | . | 9.36* | 0.0998 | 12420* | 1516 | +
Cc1nc(Cl)c(C(=O)NC(=O)Nc2cccc(C(F)(F)F)c2)c(C)c1[N+](=O)[O-] | . | . | . | -67.2 | . | . | . | . | .
COc1cc(C2C(C#N)=C(N)Oc3cc(O)ccc32)cc2c1OCO2 (stereo unspecified) | 10.7 | -23.2 | 0.242 | . | 4.11* | -0.507 | 11740* | 1532 | +
C=CCn1c(C(C)NC(=O)COC)nc2ccccc21 (stereo unspecified) | 8.6 | 20.8 | 0.476 | . | 5.4* | -0.129 | 5084 | 1624 | i
CCN(CC)CC(C)OC(=O)COc1ccc(OC)cc1 (stereo unspecified) | . | . | . | 54.7 | . | . | . | . | .
CCOc1ccc(-c2nnn(CC(=O)NCc3ccc(OC)cc3)n2)cc1OCC | 1.9 | 4.2 | 1.43 | . | 5.33* | -0.792 | 6444* | 1592 | i
CCOc1ccc(C2Oc3nc(SC)nnc3-c3ccccc3N2C(C)=O)cc1OC (stereo unspecified) | 11.6 | -9.8 | -0.0232 | . | 8.36* | 0.328 | 11344* | 1628 | i
CCN(CC)C(=O)COc1ccc(CC(=O)O)cc1OC | -27.9 | 5.4 | 0.716 | . | 0.613 | -0.0215 | . | . | .
CCOC(=O)/C(C(N)=NCCO)=C(/O)c1ccccc1 | 16.5 | -3.0 | 0.88 | 22.7 | 0.252 | -0.397 | . | . | .
CCn1c(SCCC#N)nnc1-c1ccncc1 | 8.0 | 1.4 | -0.821 | . | 0.369 | -0.463 | . | . | .
Fc1ccc(-c2nn3c(C4COc5ccccc5O4)nnc3s2)cc1 (stereo unspecified) | 20.5 | 0.5 | 0.29 | 9.5 | 3.84* | 0.806 | 14388* | 1980 | +
SMILES | RORa activator | SF1 activator | M1 antag | mHtt clearance | D1 allo mod | M1 agonist | D1 PAM confirm | D1 no dopamine | Isoprot counter
Cc1ccc2c(c1)[C@@H]1CN(C)CC[C@@H]1N2S(=O)(=O)c1ccc(F)cc1 | 18.4 | 1.6 | 0.319 | . | . | -0.0543 | . | . | .
CCOc1ccc2cc(C#N)c(SCC(=O)NC(C)CC)nc2c1 (stereo unspecified) | 5.1 | 9.5 | -0.0672 | 52.9 | -0.241 | -0.885 | . | . | .
COC(=O)c1cc(Cc2ccc(N)c(C(=O)OC)c2)ccc1N | 11.1 | -10.3 | -0.503 | -38.5 | 3.03* | -1.27 | 7532* | . | +
COc1ccc(-c2cc(OC)c3c(C)oc(C)c3c(=O)c2)cc1OC | 8.9 | 3.3 | 0.057 | 7.6 | 3.76* | -1.27 | 12580* | 1500 | +
Cn1c(=O)c2c(-c3ccc(C(C)(C)C)cc3)n(N3CCOCC3)cc2n(C)c1=O | 8.5 | 18.6 | -0.211 | -6.1 | 3.8* | -1.2 | 9948* | 1848 | i
COC(=O)c1ccc(NC(=O)C2C3C=CC(O3)C2C(=O)O)cc1 (stereo unspecified) | 14.7 | 5.1 | 0.11 | 14.9 | -0.386 | -0.5 | . | . | .
CCOC(=O)c1[nH]c(C)c(C(=O)NC2CCN(C(=O)OCC)CC2)c1C | -20.9 | 2.8 | -0.192 | 1.6 | 2.13* | 0.033 | 5396 | 1508 | i
c1ccc2c(c1)OCC(c1nnc3sc(-c4ccc5c(c4)OCO5)nn13)O2 (stereo unspecified) | -8.7 | -14.4 | -0.00253 | 3.5 | 0.753 | 1.28 | . | . | .
Clc1ccc(C2=Nn3c(nnc3-c3n[nH]c4c3CCC4)SC2)cc1Cl | 3.4 | -11.3 | -0.583 | -33.7 | 9.38* | -0.0817 | 6068* | 1632 | +
COc1ccc(CC(=O)Nc2nc(C)cs2)cc1OC | -3.9 | -2.7 | 0.703 | . | 3.86* | -1.35 | 12824* | 1648 | +
CCOc1ccc(NC(=O)C(C)Oc2ccccc2C(=O)Nc2ccc(C)c(Cl)c2)cc1 (stereo unspecified) | . | . | . | 28.0 | . | . | . | . | .
N#CC1=C(N)n2c(s/c(=C\c3ccco3)c2=O)=C(C#N)C1c1ccco1 (stereo unspecified) | 9.6 | 8.5 | 0.816 | 50.6 | 11.9* | 0.0184 | 14056* | 1704 | i
Cc1ccc2c(CC(=O)Nc3c(C)n(C)n(-c4ccccc4)c3=O)coc2c1 | 11.0 | 6.2 | 0.498 | 40.0 | -0.131 | 0.0873 | . | . | .
Fc1cccc(Nc2cc(-n3cccn3)ncn2)c1 | 44.1 | 15.8 | -0.744 | 47.5 | 8.48* | -0.0403 | 8308* | 1684 | +
CCCCCSc1nnc2c(n1)OC(c1cccn1C)N(C(C)=O)c1ccccc1-2 (stereo unspecified) | -2.4 | 7.2 | -1.16 | 16.1 | 2.69* | 0.588 | 5252 | 1472 | i
COc1cc2c(cc1OC)C(=NCCC(=O)O)NC(C)(C)C2 | -2.9 | 5.4 | 0.803 | . | -0.0351 | -0.246 | . | . | .

Compound activity as filed in PubChem BioAssay.
